Activity calls are given as the source filed them. The calls are words filed in the database; no cut-off is given here.
Biological target: T1, Mitogen-activated protein kinase kinase kinase 5 (Homo sapiens) (UniProt Q99683)
T1 sequence (whole entry): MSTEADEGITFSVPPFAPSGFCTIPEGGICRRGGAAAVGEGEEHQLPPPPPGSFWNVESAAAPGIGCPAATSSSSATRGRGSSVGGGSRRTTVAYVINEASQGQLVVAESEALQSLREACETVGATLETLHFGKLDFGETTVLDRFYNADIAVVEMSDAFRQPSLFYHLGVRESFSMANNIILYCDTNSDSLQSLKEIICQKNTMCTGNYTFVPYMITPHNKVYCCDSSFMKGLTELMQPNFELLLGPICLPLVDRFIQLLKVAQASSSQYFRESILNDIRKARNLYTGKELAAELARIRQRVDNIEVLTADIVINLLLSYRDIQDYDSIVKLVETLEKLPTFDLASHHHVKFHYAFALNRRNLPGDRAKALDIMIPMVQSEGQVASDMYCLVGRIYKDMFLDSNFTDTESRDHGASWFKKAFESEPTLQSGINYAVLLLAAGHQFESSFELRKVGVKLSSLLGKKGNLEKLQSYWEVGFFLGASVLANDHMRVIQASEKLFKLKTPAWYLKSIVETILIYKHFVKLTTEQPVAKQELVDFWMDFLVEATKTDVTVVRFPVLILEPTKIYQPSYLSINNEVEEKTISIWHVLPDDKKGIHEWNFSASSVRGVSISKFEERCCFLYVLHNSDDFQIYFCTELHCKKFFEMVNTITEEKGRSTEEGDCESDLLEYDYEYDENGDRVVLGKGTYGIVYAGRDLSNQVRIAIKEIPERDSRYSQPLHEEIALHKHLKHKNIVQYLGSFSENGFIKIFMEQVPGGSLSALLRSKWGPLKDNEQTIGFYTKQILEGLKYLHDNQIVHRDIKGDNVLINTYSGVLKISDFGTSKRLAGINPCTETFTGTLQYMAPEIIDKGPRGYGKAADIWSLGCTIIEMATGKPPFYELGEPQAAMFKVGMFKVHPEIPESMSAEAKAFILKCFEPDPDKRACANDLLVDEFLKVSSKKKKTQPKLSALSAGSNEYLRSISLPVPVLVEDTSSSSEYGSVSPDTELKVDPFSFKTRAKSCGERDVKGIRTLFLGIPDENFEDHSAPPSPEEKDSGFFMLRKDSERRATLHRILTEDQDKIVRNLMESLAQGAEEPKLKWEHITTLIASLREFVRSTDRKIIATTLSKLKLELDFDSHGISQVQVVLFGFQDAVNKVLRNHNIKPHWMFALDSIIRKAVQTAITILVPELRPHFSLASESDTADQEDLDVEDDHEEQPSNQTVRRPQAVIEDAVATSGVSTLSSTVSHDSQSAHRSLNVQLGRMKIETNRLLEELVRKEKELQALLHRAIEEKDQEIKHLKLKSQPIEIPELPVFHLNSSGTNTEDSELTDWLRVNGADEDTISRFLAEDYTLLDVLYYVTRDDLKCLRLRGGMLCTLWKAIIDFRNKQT
Assay: Inhibition of recombinant full length human ASK1 expressed in HEK293/AP1-Luc cells assessed as reduction in autophosphorylation at Thr-838 residue at 10 uM after 30 mins by Western blot analysis
Format: cell-based
How it was run: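 Stable HEK293/AP-1luc pools expressing wild-type or K709R full-length human ASK1 (or parental cells) plated in DMEM with 10% FBS, Geneticin and puromycin. Next day, washed in serum-free medium, then treated with 10 μM compound (final) at 37 °C for 30 min. Cells lysed in M-PER with protease/phosphatase inhibitors; protein by BCA; Western blot for ASK1, phospho-Thr838 ASK1 and α-tubulin.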

inhibition: Active
SMILES: COc1ccc(S(C)(=O)=O)cc1C(=O)Nc1cccc(-c2nncn2C(C)C)n1
